Screens (PubChem)
This is one part of a sample in which hits are shown more often than they occur.
Insulin prom act – TRM-6 insulin promoter activation. TRM-6 cells (human fetal islet line), insulin promoter eGFP reporter, imaging; plate-scaled: unstimulated 0, stimulated control 100. activation, % at 2 µM. hit rate 0.81% among 130,000. AID 1296;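 active means activation at 2 µM above a set limit, confirmed on inspection of the cell images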;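 further: share of cells whose green reporter signal exceeds an intensity cutoff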
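test system = TRM-6 insulin promoter–eGFP reporter cells | benchmarks = stimulated versus unstimulated wells as plate controls | read-out basis = percent cells above green-intensity threshold, converted to percent activation versus plate controls | detection = fixed-cell fluorescence microscopy, eGFP plus Hoechst | incubation = tamoxifen pre-incubation 15 h overnight, then compound exposure 48 h at 37 °C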
Active calls of the source: *; [ ] = remark or other dose.

SMILES	Insulin prom act
CCCCN(CCCC)S(=O)(=O)c1ccc(NC(=O)CN2CCOCC2)cc1	6
CCOC(=O)c1cccc(NC(=O)c2cccnc2)c1	9
O=C(N1CCOCC1)C1(c2ccccc2)CCCCC1	0
O=C1c2ccccc2C(=O)N1OCCOCCOCCBr	3
COc1ccc(CCNC(=O)Cn2c(=O)n(-c3ccc(F)cc3)c(=O)c3sccc32)cc1OC	7
CS(=O)(=O)N1CCN(C(=O)c2cc(-c3ccccc3)nc3ccccc23)CC1	9
O=C(N1CCCCCC1)N1CCN(C(=O)N2CCOCC2)CC1	488*
Cc1ccc(N2C(=O)c3ccc(N)cc3C2=O)cc1C	0
Cc1cc(C)nc(NC(=O)CSc2nc3ccccc3s2)n1	-4
CCOC(=O)c1cnc2nc(COc3ccccc3)[nH]n2c1=O	50
N#Cc1c2c(c(=S)n(-c3ccccc3)c1N)CCCC2	273*
C=CCSc1nnc(NC(=O)CSc2ccccn2)s1	425*
COCc1cc(C)nc(N2CCc3ccccc32)c1C#N	0
CCc1c(C)sc(NC(=O)C2CCCO2)c1C#N (stereo not given)	43
COc1ccc(N2C(=O)CC(SCC(=O)O)C2=O)cc1 (stereo not given)	438*
Cc1ccc(CSCC(=O)Nc2ccc3c(c2)OCO3)cc1	-6
O=C(Oc1ccc(/C=N/Nc2nc(N3CCCCC3)nc(N3CCCCC3)n2)cc1)c1ccco1	-2
O=c1c2ccccc2nc2ccc(NCc3cccs3)nn12	-7
CNC(=O)CSCc1c(F)cccc1Cl	-81
O=C(CCCCCN1C(=O)CCC1=O)Nc1ccc2c(c1)OCO2	475*
CCOc1ccc(NC(=O)c2nn(-c3ccc(OC)cc3OC)c(=O)c3ccccc23)cc1	-85
O=S(=O)(c1ccc(S(=O)(=O)N(Cc2ccccc2)Cc2ccco2)cc1)N1CCCC1	494*
Cc1ccccc1OCCOc1ccccc1C=C(C#N)C#N	121
O=C(CN(Cc1cccs1)C(=O)CN1C(=O)COc2ccccc21)NCc1ccco1	-8
N#CCCN(C(=O)COC(=O)c1ccc(CNS(=O)(=O)c2ccc(F)c(Cl)c2)cc1)c1ccc(F)cc1	-8
SMILES	Insulin prom act
COc1ccc(C(=O)c2sc3nc(-c4ccccc4)ccc3c2N)cc1	207*
O=C(COC(=O)[C@@H]1CC(O)CN1S(=O)(=O)c1ccc2c(c1)OCCO2)Nc1ccccc1F (stereo not given in full)	8
COC(=O)c1[nH]nc(C(=O)OC(C)(C)C)c1-c1ccccc1	-8
O=C(Cc1ccccc1)Nc1cc(C(=O)c2ccccc2)ccc1N1CCOCC1	0
COc1ccc(N2C(=O)N(Cc3ccccc3F)c3ccccc3S2(=O)=O)cc1	136
O=C(c1ccco1)N1CCN(C(c2ccccn2)c2nnnn2C2CCCC2)CC1 (stereo not given)	195
Cc1ccc2[nH]c(O)c(N=NC(=O)C(C)n3cnc4ccccc4c3=O)c2c1 (stereo not given)	-3
N/C(=N\OC(=O)CCCOc1ccccc1)c1ccncc1	10
CC1=C(C(=O)Nc2cccnc2)C(c2cccnc2)n2ncnc2N1 (stereo not given)	-7
Cc1ccc(NS(=O)(=O)c2cccc(C(=O)Nc3cc(C)on3)c2)cc1	369*
CC(C)C[C@H](NC(=O)OC(C)(C)C)c1n[nH]c(=S)n1N	7
CN(C(=O)CSc1nnnn1-c1ccccc1)C1CCS(=O)(=O)C1 (stereo not given)	0
COc1cccc(C2Nc3ccccc3C(=O)N2O)c1O (stereo not given)	7
CCOc1ccccc1C1NC(=O)NC(C)=C1C(=O)OC1CCCC1C (stereo not given)	5
C=CCNC(=O)CN(c1cccc(Br)c1)S(C)(=O)=O	3
CCOC(=O)c1c(NC(=O)CN2CCN(C(=O)c3ccco3)CC2)sc2c1CCCC2	319
CCN1CCN(C(=O)Nc2ccccc2OC)CC1	7
CC(C)N(C(=O)c1ccccc1-c1ccccc1)C(C)C	-3
COCC(=O)Nc1nc(-c2ccc(C)cc2)c(C)s1	314
CC(C)n1cc(/C=C(\C#N)S(=O)(=O)c2ccccc2)c2ccccc21	9
CCc1ccc(S(=O)(=O)/N=C2\C=CC(=O)c3ccccc32)cc1	327*
N#CC1=C(N)C(C#N)(C#N)C(c2cccnc2)C2COCC=C12 (stereo not given)	0
COc1cccc(CSc2nnc(-c3ccc(F)cc3)o2)c1	6
C=CCn1c(SCC(=O)Nc2sccc2C#N)nc2sc(C)c(C)c2c1=O	-6
O=C(NC1CCCCC1)C1CCN(S(=O)(=O)N2CCOCC2)CC1	-8
Cc1oc(-c2ccccc2F)nc1CN1CCC(C(=O)NC2CCCc3ccccc32)CC1 (stereo not given)	-86
C=CCN1C(=O)/C(=C\C=C2\N(C)c3ccccc3C2(C)C)SC1=S	614*[fluoresces]
O=c1c2ccccc2nc2n1CC/C2=C/N1CCN(c2cccc(C(F)(F)F)c2)CC1	-6
Cc1ccc(N2CCN(c3ccc(NC(=O)CCC(=O)O)cc3)CC2)cc1	-73
